Bioassay records as filed in PubChem.
ALR inh = inhibitors of human sulfhydryl oxidase ALR; AID 485317; inhibition, % (test concentration not listed); 3.8% of 290,000 active; P55789; purified ALR, DTT oxidation, H2O2 HRP-luminol luminescence;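 active means mean replicate inhibition above about 79%, with every replicate also reaching it, limit read from the data; inconclusive means only one of the two criteria met; inactive means mean below limit and not every replicate reaching it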
Target sequence (P55789 whole entry, looked up): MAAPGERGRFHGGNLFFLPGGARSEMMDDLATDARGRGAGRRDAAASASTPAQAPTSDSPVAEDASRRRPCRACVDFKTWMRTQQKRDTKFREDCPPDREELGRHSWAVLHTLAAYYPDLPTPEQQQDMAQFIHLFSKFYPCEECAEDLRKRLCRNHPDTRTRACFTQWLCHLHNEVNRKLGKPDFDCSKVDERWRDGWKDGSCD
Dyrk1A ADPGlo = inhibitors of rat Dyrk1A kinase. ADP-Glo luminescence, NFATc1 peptide. 0.43% of 310,000 active. inhibition, % at 12.5 µM. Q63470; in the data active means inhibition above about 50%;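 further: plate controls were vehicle with enzyme for no effect and no enzyme for full effect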
Rtt109 HAT inh = inhibitors of Candida albicans Rtt109/Vps75 histone acetyltransferase; Q5AAJ8; purified Rtt109/Vps75, ThioGlo CoA-SH fluorescence, 4 h; inhibition, % at 34.9 µM; 0.16% of 330,000 active;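 active means inhibition of at least 50% in every replicate; inconclusive means best replicate reaches 50% inhibition but some replicates fall short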
Target sequence (Q5AAJ8 whole entry, looked up): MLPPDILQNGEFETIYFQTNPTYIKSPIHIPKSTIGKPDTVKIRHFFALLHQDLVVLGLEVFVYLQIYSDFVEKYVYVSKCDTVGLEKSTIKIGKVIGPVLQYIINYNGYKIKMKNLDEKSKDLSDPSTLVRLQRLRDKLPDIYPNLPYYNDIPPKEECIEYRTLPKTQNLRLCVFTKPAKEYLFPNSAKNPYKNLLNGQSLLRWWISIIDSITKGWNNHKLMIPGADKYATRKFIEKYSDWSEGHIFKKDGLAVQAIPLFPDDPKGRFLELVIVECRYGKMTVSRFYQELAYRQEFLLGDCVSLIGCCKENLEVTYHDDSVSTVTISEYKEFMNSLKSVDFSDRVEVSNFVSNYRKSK
CAL PDZ FP-1 = inhibitors of human CAL PDZ peptide binding | inhibition, % at 24.9 µM | purified CAL PDZ, TMR-peptide fluorescence polarization, 1 h | 0.92% of 300,000 active;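 active means mean inhibition of at least 30% with at least half of replicates also reaching 30%; inconclusive means no clear call, values can overlap the other calls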;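 further: 0% = DMSO neutral control and 100% = excess unlabeled competitor peptide PRC23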
CAL PDZ FP-2 = inhibitors of human CAL PDZ peptide binding | Q9HD26 | purified CAL PDZ, TMR-peptide fluorescence polarization, 1 h | inhibition, % at 20 µM | 0.02% of 330,000 active;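 active means highest replicate inhibition of at least 40%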;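 further: plate controls were DMSO neutral control wells for no effect and unlabeled competitor peptide control wells for full effect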
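System: purified tagged CAL PDZ domain construct (CerCALP). Schedule: 1 h incubation at room temperature before polarization reading. Medium: 25 mM sodium phosphate pH 7.4, 150 mM NaCl, TCEP, IgG, Thesit. Read-out: percent inhibition from loss of millipolarization. Measured by: FP readout, S and P plane fluorescence. Probe or stimulus: fluorescent TMR peptide probe.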
* = called active by the depositor; ? = inconclusive; . = not tested or not shown. An excerpt weighted towards active compounds, which were near 4.3% of everything screened.

SMILES	ALR inh	Dyrk1A ADPGlo	Rtt109 HAT inh	CAL PDZ FP-1	CAL PDZ FP-2
CCCS(=O)(=O)N1CCCC(C(=O)NCCCN(C)c2ccccc2)C1 (stereo not drawn)	82*	-1	-2	-1	-1
CCCCOCCCNC(=O)CCCOc1ccccc1	-5	6	7	-5	1
COc1ccc(N2CCN(C(=O)CN(Cc3ccccc3)S(C)(=O)=O)CC2)cc1	86*	.	6	-3	-2
Nc1cc(=O)[nH]c(SCC(=O)Nc2ccc(Cl)c(Cl)c2)n1	-7	0	-3	-4	-1
COc1ccccc1NC(=O)CSCC(N)=O	94*	-5	8	-3	-2
CC1CCCCC12NC(=O)N(CC(=O)OCC(=O)NC(=O)c1ccccc1)C2=O (stereo not drawn)	1	3	-3	-8	-3
COCC(=O)N(Cc1cc2ccccc2[nH]c1=O)c1ccc(OC)cc1	-7	7	-31	62*	0
COc1ccc(NC(=O)CN2CCN(c3ccccc3F)CC2)cc1	.	2	7	-2	-5
COc1ccc(-c2nc(SC(C)C(=O)Nc3ccc(NC(C)=O)cc3)n[nH]2)cc1 (stereo not drawn)	98*	7	-1	.	-1
CCOc1ccc(NCc2cccn2-c2nnc(N3CCC(C(=O)NCCCN4CCCCC4C)CC3)s2)cc1 (stereo not drawn)	99*	-2	-12	-4	-2
Cc1cccc(NC(=O)CSc2nc3ccccc3o2)c1	-13	7	7	-5	-1
CC(C)n1nc(C(=O)N2CCN(S(=O)(=O)c3cccs3)CC2)c2ccccc2c1=O	-29	.	.	.	.
O=C(N/N=C/c1ccccc1O)NC12CC3CC(CC(C3)C1)C2	28	-1	3	-3	-1
O=C(c1ccco1)n1nc(-c2ccccc2)nc1NCc1ccco1	78*	-9	-8	6	0
O=C(Nc1ccc(O)cc1)c1cc(S(=O)(=O)N2CCCC2)ccc1Cl	99*	4	-4	-4	0
CC(C)OC(=O)CSc1nc(Cc2ccccc2)nc2ccccc12	86*	2	-1	.	-1
COc1ccccc1NC(=O)CON=C(N)CC(=O)NC1CCCCC1	-2	-1	7	.	0
CCOC(=O)C1=C(C)N=c2s/c(=C\c3cccc(OCC(=O)O)c3)c(=O)n2C1c1ccccc1 (stereo not drawn)	7	7	-4	-1	-1
CCOC(=O)Cc1csc(NC(=O)c2sc3nc4ccc(C)cc4cc3c2N)n1	99*	-2	7	-2	0
COc1cc(OC)cc(C(=O)NCC(=O)OCC(=O)NCc2ccco2)c1	1	-4	-2	-9	0
C[n+]1cccc(/C=N/NC(=O)CC23CC4CC(CC(C4)C2)C3)c1	0	2	.	0	-3
O=C(O)c1cc(=O)[nH]c2ccc(S(=O)(=O)Nc3ccc(F)cc3)cc12	-1	-2	0	-1	.
CCOC(=O)NCCOC(=O)Nc1ccc(Cl)cc1	-21	-1	1	0	-1
Cc1ccc(C(=O)NCCNC(=O)COc2ccccc2Cl)cn1	3	-2	51*	7	-2
COc1ccccc1NC(=O)CSc1nnc(CCC(=O)Nc2ccccc2F)n1C	-2	3	7	4	0
SMILES	ALR inh	Dyrk1A ADPGlo	Rtt109 HAT inh	CAL PDZ FP-1	CAL PDZ FP-2
O=C(N/N=C/c1ccc2c(c1)OCO2)c1cc(-c2ccccc2)nc2ccccc12	-2	-4	?	4	0
CC1(C)CC(NC(=O)c2cc(S(=O)(=O)N3CCCCC3)ccc2Cl)CC(C)(C)N1	-2	1	-1	.	1
CCCCNS(=O)(=O)c1ccc(NC(=O)Cc2ccccc2[N+](=O)[O-])cc1	-7	-2	53*	-9	-1
CCCCCCCCNC(=O)/C(C#N)=C/c1ccc(SC)cc1	-1	-2	-1	-4	0
CCOC(=O)COc1ccc(Br)cc1/C=C\c1[nH]c(=O)[nH]c(=O)c1[N+](=O)[O-]	.	-4	-1	-2	-1
CCc1c(O)nc(SCC(=O)Nc2ccccc2OC)[nH]c1=O	99*	-1	-4	3	-2
CCOC(=O)c1c(CSc2ccc(CC)cc2)oc2ccc(O)c(CN(C)C)c12	-3	1	0	4	0
Nc1ccc2nc(-c3cccc(-c4nc5ccc(N)cc5[nH]4)n3)[nH]c2c1	99*	-2	6	-10	-11
O=C(NCc1ccc(-c2csnn2)cc1)C1CC1	-2	7	3	.	1
Cc1ccc(/C=C(\C#N)C(=O)Nc2ccccn2)o1	-9	2	-7	-3	11
Cc1ccc(OCCC(=O)N(CC(=O)Nc2ccccc2C(F)(F)F)Cc2ccco2)cc1	.	-6	-3	40*	-2
CN1C(=O)CC(N2CCN(C(c3ccccc3)c3ccccc3)CC2)C1=O (stereo not drawn)	-3	1	0	-3	0
COc1ccc(NC(=O)C2CCCN(S(=O)(=O)c3cccnc3)C2)c(OC)c1 (stereo not drawn)	.	7	-2	5	0
CNC(=O)CN1C(=O)c2cccc3cccc1c23	-19	4	-48	-1	.
CSc1cccc(NC(=O)CNC(=O)c2ccc3c(c2)OCO3)c1	-11	-1	0	61*	-1
O=[N+]([O-])c1ccc(NC(c2ccccc2)c2ccc3cccnc3c2O)cc1 (stereo not drawn)	.	-3	-6	91*	2
COc1ccc(-c2nc3cnccn3c2Nc2ccc(C)cc2)cc1	86*	8	0	-1	1
Cc1ccc(-n2c(Cl)c(Cl)nc(Cl)c2=O)cc1	97*	1	16	3	3
Cc1ccc(-n2c(-c3cnccn3)n[nH]c2=S)cc1	88*	-3	-3	1	0
Cc1csc(NC(=O)CSc2nc3ccccc3c(=O)[nH]2)n1	99*	13	3	-4	-1
COc1cccc(CC2(CO)CCCN(Cc3c(C)cc(C)cc3-n3cccn3)C2)c1 (stereo not drawn)	-22	2	5	-3	-3
CC(=O)Nc1ccc(NC(=O)c2nc(S(=O)(=O)Cc3ccccc3)ncc2Cl)cc1	2	3	113*	-5	-3
CCc1c(O)nc(SCC(=O)Nc2ccc3c(c2)CCC3)[nH]c1=O	100*	6	?	.	1
c1ccc(-c2ccccc2OCCOCCN2CCc3ccccc3C2)cc1	-7	3	11	75*	0
Cc1cccc(CSc2nn3c(=O)c(C)nnc3s2)c1	99*	.	-19	-1	-2
COc1ccc(N2CCN(C(=O)CSc3ncn[nH]3)CC2)cc1	99*	-5	-2	-2	-2
CC(C)c1ccc(Oc2cccc(C(=O)/C(C#N)=C/N(C)C)c2)cc1	98*	-2	12	-4	-2
Cc1cccc(-c2nc(CS(=O)CC(=O)NCCc3ccccc3)c(C)o2)c1 (stereo not drawn)	34	3	-5	-2	-3
